In brackets after ≈: the same amount, converted by molar mass. Activity calls are given as the source filed them. No cut-off for these calls is given here.
What was measured:
Candida albicans [1] = assay: Antifungal activity against Candida albicans ATCC 10231 after 48 hrs by NCCLS broth microdilution method; type: functional; conditions: ATCC 10231, 48 h, read-out: MIC100
Procedure, shortened: (§1)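 Yeast MIC by NCCLS M27-A3 broth microdilution in RPMI-1640 buffered to pH 7.0 with MOPS. Twofold dilutions of 250–0.98 µg/mL, final DMSO ≤1%. Inoculum 1–5 × 10³ CFU/mL. Incubated at 30 °C in a moist dark chamber. Read visually at 48 h. MIC100 is the lowest concentration with no visible growth versus drug-free control.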

Candida tropicalis [2] = assay: Antifungal activity against Candida tropicalis after 48 hrs by NCCLS broth microdilution method; type: functional; conditions: read-out: MIC100; procedure, shortened: as §1
Cryptococcus neoformans [3] = assay: Antifungal activity against Cryptococcus neoformans ATCC 32264 after 48 hrs by NCCLS broth microdilution method; type: functional; conditions: ATCC 32264, 48 h, read-out: MIC100; procedure, shortened: as §1
Aspergillus flavus [4] = assay: Antifungal activity against Aspergillus flavus ATCC 9170 by NCCLS broth microdilution method; type: functional; conditions: read-out: MIC100
Procedure, shortened: (§2)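 MIC by broth microdilution per NCCLS M27-A3/M38-A2 in RPMI-1640 buffered to pH 7.0 with MOPS. Twofold dilutions from 250–0.98 µg/mL, final DMSO ≤1%. Inoculum 1–5 × 10³ CFU/mL. Incubated in a moist dark chamber, 30 °C for Aspergillus and 28–30 °C for dermatophytes. Read visually when control growth allowed. Endpoint is the lowest concentration giving total inhibition of visible growth (MIC100).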

Aspergillus fumigatus [5] = assay: Antifungal activity against Aspergillus fumigatus ATCC 26934 by NCCLS broth microdilution method; type: functional; conditions: read-out: MIC100; procedure, shortened: as §2
Aspergillus niger [6] = assay: Antifungal activity against Aspergillus niger ATCC 9029 by NCCLS broth microdilution method; type: functional; conditions: read-out: MIC100; procedure, shortened: as §2
Nannizzia gypsea [7] = assay: Antifungal activity against Microsporum gypseum CCC 115 by NCCLS broth microdilution method; type: functional; conditions: read-out: MIC100; procedure, shortened: as §2
Trichophyton rubrum [8] = assay: Antifungal activity against Trichophyton rubrum CCC 110 by NCCLS broth microdilution method; type: functional; conditions: read-out: MIC100; procedure, shortened: as §2
[9] = test system: Trichophyton mentagrophytes; assay: Antifungal activity against Trichophyton mentagrophytes ATCC 9972 by NCCLS broth microdilution method; type: functional; conditions: read-out: MIC100; procedure, shortened: as §2
Candida tropicalis [10] = assay: Antifungal activity against Candida tropicalis by microplate reader analysis; type: functional
Candida albicans [11] = assay: Antifungal activity against Candida albicans ATCC 10231 after 24 hrs by microplate reader analysis; type: functional; conditions: ATCC 10231, 24 h
Procedure, shortened: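 96-well RPMI-1640 wells with compound at final 250–0.98 µg/mL (DMSO ≤1%). Inoculum 100 µL, 1–5 × 10³ CFU/mL, 200 µL final. Each well includes growth (DMSO, no compound) and sterility controls. % inhibition = 100 − (CTW−SCW)/(GCW−SCW) × 100, run in duplicate.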

Cryptococcus neoformans [12] = assay: Antifungal activity against Cryptococcus neoformans ATCC 32264 after 48 hrs by microplate reader analysis; type: functional; conditions: ATCC 32264, 48 h
Procedure, shortened: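 Microplate growth-inhibition assay in RPMI-1640, compound at final 250–0.98 µg/mL (DMSO ≤1%). Inoculum 1–5 × 10³ CFU/mL. Sterility and DMSO growth controls included. Percent inhibition is computed from blank-corrected OD relative to the growth control, tested in duplicate.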

Candida albicans [13] = assay: Antifungal activity against Candida albicans ATCC 10231 at 0.98 to 250 ug/mL after 48 hrs by NCCLS broth microdilution method; type: functional, organism-based; procedure, shortened: as §1
Candida tropicalis [14] = assay: Antifungal activity against Candida tropicalis at 0.98 to 250 ug/mL after 48 hrs by NCCLS broth microdilution method; type: functional, organism-based; procedure, shortened: as §1
Cryptococcus neoformans [15] = assay: Antifungal activity against Cryptococcus neoformans ATCC 32264 at 0.98 to 250 ug/mL after 48 hrs by NCCLS broth microdilution method; type: functional, organism-based; procedure, shortened: as §1
Aspergillus flavus [16] = assay: Antifungal activity against Aspergillus flavus ATCC 9170 at 0.98 to 250 ug/mL by NCCLS broth microdilution method; type: functional, organism-based; procedure, shortened: as §2
Aspergillus fumigatus [17] = assay: Antifungal activity against Aspergillus fumigatus ATCC 26934 at 0.98 to 250 ug/mL by NCCLS broth microdilution method; type: functional, organism-based; procedure, shortened: as §2
Aspergillus niger [18] = assay: Antifungal activity against Aspergillus niger ATCC 9029 at 0.98 to 250 ug/mL by NCCLS broth microdilution method; type: functional, organism-based; procedure, shortened: as §2
Nannizzia gypsea [19] = assay: Antifungal activity against Microsporum gypseum CCC 115 at 0.98 to 250 ug/mL by NCCLS broth microdilution method; type: functional, organism-based; procedure, shortened: as §2
Trichophyton rubrum [20] = assay: Antifungal activity against Trichophyton rubrum CCC 110 at 0.98 to 250 ug/mL by NCCLS broth microdilution method; type: functional, organism-based; procedure, shortened: as §2
[21] = test system: Trichophyton mentagrophytes; assay: Antifungal activity against Trichophyton mentagrophytes ATCC 9972 at 0.98 to 250 ug/mL by NCCLS broth microdilution method; type: functional, organism-based; procedure, shortened: as §2

| Compound | MIC (Candida albicans [1]) [µg/mL] | MIC (Candida tropicalis [2]) [µg/mL] | MIC (Cryptococcus neoformans [3]) [µg/mL] | MIC (Aspergillus flavus [4]) [µg/mL] | MIC (Aspergillus fumigatus [5]) [µg/mL] | MIC (Aspergillus niger [6]) [µg/mL] | MIC (Nannizzia gypsea [7]) [µg/mL] | MIC (Trichophyton rubrum [8]) [µg/mL] | MIC [9] [µg/mL] | Activity (Candida albicans [13]) | Activity (Candida tropicalis [14]) | Activity (Cryptococcus neoformans [15]) | Activity (Aspergillus flavus [16]) | Activity (Aspergillus fumigatus [17]) | Activity (Aspergillus niger [18]) | Activity (Nannizzia gypsea [19]) | Activity (Trichophyton rubrum [20]) | Activity [21] | further results |
| --- | --- | --- | --- | --- | --- | --- | --- | --- | --- | --- | --- | --- | --- | --- | --- | --- | --- | --- | --- |
| CC(=O)N1CCN(c2ccc(OCC3COC(Cn4ccnc4)(c4ccc(Cl)cc4Cl)O3)cc2)CC1 (centres undefined) [KETOCONAZOLE] | 0.98 (≈ 1.84 µM) | 0.49 (≈ 0.922 µM) | 0.25 (≈ 0.47 µM) | 0.12 (≈ 0.226 µM) | 0.49 (≈ 0.922 µM) | 0.25 (≈ 0.47 µM) | 0.06 (≈ 0.113 µM) | 0.03 (≈ 0.0565 µM) | 0.03 (≈ 0.0565 µM) |  |  |  |  |  |  |  |  |  |  |
| C[C@@H]1[C@H](O)[C@@H](C)/C=C/C=C/C=C/C=C/C=C/C=C/C=C/[C@H](O[C@@H]2O[C@H](C)[C@@H](O)[C@H](N)[C@@H]2O)C[C@@H]2O[C@](O)(C[C@@H](O)C[C@@H](O)[C@H](O)CC[C@@H](O)C[C@@H](O)CC(=O)O[C@H]1C)C[C@H](O)[C@H]2C(=O)O [AMPHOTERICIN B] | 0.98 (≈ 1.06 µM) | 0.98 (≈ 1.06 µM) | 0.25 (≈ 0.271 µM) | 0.49 (≈ 0.53 µM) | 0.49 (≈ 0.53 µM) | 0.49 (≈ 0.53 µM) | 0.12 (≈ 0.13 µM) | 0.06 (≈ 0.0649 µM) | 0.06 (≈ 0.0649 µM) |  |  |  |  |  |  |  |  |  | MIC50 (Candida tropicalis [10]): 0.49 µg/mL (≈ 0.53 µM); MIC50 (Candida albicans [11]): 0.49 µg/mL (≈ 0.53 µM); MIC50 (Cryptococcus neoformans [12]): 0.98 µg/mL (≈ 1.06 µM) |
| CN(C/C=C/C#CC(C)(C)C)Cc1cccc2ccccc12 [TERBINAFINE] | 0.98 (≈ 3.36 µM) | 1.95 (≈ 6.69 µM) | 0.49 (≈ 1.68 µM) | 0.98 (≈ 3.36 µM) | 0.98 (≈ 3.36 µM) | 1.96 (≈ 6.73 µM) | 0.04 (≈ 0.137 µM) | 0.01 (≈ 0.0343 µM) | 0.03 (≈ 0.103 µM) |  |  |  |  |  |  |  |  |  |  |
| COc1nc(N)c(N=O)c(=O)n1Cc1ccccc1 |  |  |  |  |  |  |  |  |  | inactive | inactive | inactive | inactive | inactive | inactive | inactive | inactive | inactive |  |
| CCOC(=O)[C@H](Cc1ccccc1)Nc1nc(N)nc(OCC2CCCCC2)c1N=O |  |  |  |  |  |  |  |  |  | inactive | inactive | inactive | inactive | inactive | inactive | inactive | inactive | inactive |  |
| CCC(C)C(Nc1nc(N)[nH]c(=O)c1N=O)C(=O)O (centres undefined) |  |  |  |  |  |  |  |  |  | inactive | inactive | inactive | inactive | inactive | inactive | inactive | inactive | inactive |  |
| COc1nc(N)nc(OC)c1N=O |  |  |  |  |  |  |  |  |  | inactive | inactive | inactive | inactive | inactive | inactive | inactive | inactive | inactive |  |
| CCOC(=O)CCNc1nc(N)nc(Nc2ccccc2)c1N=O |  |  |  |  |  |  |  |  |  | inactive | inactive | inactive | inactive | inactive | inactive | inactive | inactive | inactive |  |
| COc1nc(N)nc(NC23CC4CC(CC(C4)C2)C3)c1N=O |  |  |  |  |  |  |  |  |  | inactive | inactive | inactive | inactive | inactive | inactive | inactive | inactive | inactive |  |
